Data reported in ChEMBL document CHEMBL5316280, “Development of N-(1-Adamantyl)benzamides as Novel Anti-Inflammatory Multitarget Agents Acting as Dual Modulators of the Cannabinoid CB2 Receptor and Fatty Acid Amide Hydrolase” (J Med Chem, 2023).
Active and inactive are the calls of the source. No cut-off for these calls is given here.

What was measured:
THP-1 [1] = assay: Antiinflammatory activity in human THP-1 monocytes assessed as increase in IL-10 level incubated for 24 hrs by ELISA based qRT-PCR analysis; type: functional, cell-based
How it was run: (§1)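 THP-1 cells were seeded at 1 x 10⁵ cells/ml for 48 h. For macrophages, cells were differentiated with 0.01 µM PMA for 48 h; monocytes received no PMA. Cells were then given 24 h with or without 10 µg/ml LPS, plus ligands alone or with the CB2R inverse agonist JTE907 (10 µM). Cytokines were measured in 5 µL supernatant (from 1 x 10⁴ cells) by ProQuantum immunoassay, read as pg/ml from kit titration curves; n=3.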

Cannabinoid receptor 2 = Cannabinoid receptor 2 (Homo sapiens, UniProt P34972); assay: Agonist activity at human CB2 receptor overexpressed in CHO-K1 cells assessed as cAMP level incubated for 30 mins by luminescence based assay relative to control; type: functional, cell-based; details: filed as agonist
Cannabinoid receptor 2, sequence (P34972 whole entry): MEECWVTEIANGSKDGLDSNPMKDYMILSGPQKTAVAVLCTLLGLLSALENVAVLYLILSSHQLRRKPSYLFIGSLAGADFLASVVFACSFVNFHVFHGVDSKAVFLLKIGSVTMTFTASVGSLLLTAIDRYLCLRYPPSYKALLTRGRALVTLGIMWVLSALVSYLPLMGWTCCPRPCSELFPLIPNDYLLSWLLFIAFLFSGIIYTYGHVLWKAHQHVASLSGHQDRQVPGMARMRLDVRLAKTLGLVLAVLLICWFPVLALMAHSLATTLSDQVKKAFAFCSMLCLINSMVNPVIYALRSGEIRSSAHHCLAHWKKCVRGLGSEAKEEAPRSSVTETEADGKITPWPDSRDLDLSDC
How it was run: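 CHO-K1 cells overexpressing human CB2R were plated at 30 000 cells/well and held overnight at 37 °C, 5% CO2. Test samples were added as dose–response solutions with NKH-477 to stimulate adenylate cyclase, then incubated 30 min at 37 °C. cAMP was detected by luminescence after cell lysis. Values were normalized to NKH-477 alone as 100% response. Three independent experiments were run in triplicate.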

THP-1 [2] = assay: Antiinflammatory activity in human THP-1 monocytes assessed as increase in IL-4 level incubated for 24 hrs by ELISA based qRT-PCR analysis; type: functional, cell-based; how it was run: as §1
[3] = target: Cannabinoid receptor 2 (Mus musculus) (UniProt P47936); assay: Agonist activity at mouse CB2 receptor transfected in CHO-K1 cells assessed as beta2-arrestin recruitment incubated for 90 mins by luminescence based assay relative to control; type: functional, cell-based
Cannabinoid receptor 2 (Mus musculus), sequence (P47936 whole entry): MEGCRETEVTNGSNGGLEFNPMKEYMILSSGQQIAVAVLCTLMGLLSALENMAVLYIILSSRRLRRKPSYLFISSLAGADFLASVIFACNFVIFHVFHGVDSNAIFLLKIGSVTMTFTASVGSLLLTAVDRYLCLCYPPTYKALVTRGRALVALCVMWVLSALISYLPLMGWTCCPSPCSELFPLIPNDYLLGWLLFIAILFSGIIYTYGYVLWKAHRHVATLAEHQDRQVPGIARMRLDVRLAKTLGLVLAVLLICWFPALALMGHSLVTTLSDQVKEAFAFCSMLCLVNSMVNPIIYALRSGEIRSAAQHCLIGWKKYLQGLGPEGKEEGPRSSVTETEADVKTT
How it was run: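 PathHunter eXpress kit using mouse CB2 receptor in CHO-K1 cells. Cells were seeded 48 h before the assay in kit medium. Compounds in cell plating reagent were incubated 90 min at 37 °C, 5% CO2. Working detection solution was then added for 60 min at room temperature to read β-arrestin recruitment.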

THP-1 [4] = assay: Antiinflammatory activity in human THP-1 macrophages assessed as decrease in IL-6 level incubated for 24 hrs by ELISA based qRT-PCR analysis; type: functional, cell-based; how it was run: as §1
THP-1 [5] = assay: Antiinflammatory activity in human THP-1 macrophages assessed as decrease in TNFalpha level incubated for 24 hrs by ELISA based qRT-PCR analysis; type: functional, cell-based; how it was run: as §1
THP-1 [6] = assay: Antiinflammatory activity in human THP-1 monocytes assessed as decrease in IL-1beta level incubated for 24 hrs by ELISA based qRT-PCR analysis; type: functional, cell-based; how it was run: as §1
THP-1 [7] = assay: Antiinflammatory activity in human THP-1 macrophages assessed as decrease in IFNgamma level incubated for 24 hrs in presence of […] by ELISA based qRT-PCR analysis; type: functional, cell-based; how it was run: as §1
THP-1 [8] = assay: Antiinflammatory activity in human THP-1 macrophages assessed as decrease in IL-1beta level incubated for 24 hrs in presence of […] by ELISA based qRT-PCR analysis; type: functional, cell-based; how it was run: as §1
THP-1 [9] = assay: Antiinflammatory activity in human THP-1 monocytes assessed as decrease in IL-6 level incubated for 24 hrs in presence of […] by ELISA based qRT-PCR analysis; type: functional, cell-based; how it was run: as §1
THP-1 [10] = assay: Antiinflammatory activity in human THP-1 monocytes assessed as increase in IL-4 level incubated for 24 hrs in presence of […] by ELISA based qRT-PCR analysis; type: functional, cell-based; how it was run: as §1
THP-1 [11] = assay: Antiinflammatory activity in human THP-1 macrophages assessed as increase in IL-4 level incubated for 24 hrs in presence of […] by ELISA based qRT-PCR analysis; type: functional, cell-based; how it was run: as §1
THP-1 [12] = assay: Antiinflammatory activity in LPS-activated human THP-1 macrophages assessed as increase in IL-10 level incubated for 24 hrs by ELISA based qRT-PCR analysis; type: functional, cell-based; how it was run: as §1
THP-1 [13] = assay: Antiinflammatory activity in LPS-activated human THP-1 macrophages assessed as increase in IL-4 level incubated for 24 hrs by ELISA based qRT-PCR analysis; type: functional, cell-based; how it was run: as §1
Cannabinoid receptor 1 [14] = target: T1, Cannabinoid receptor 1 (Homo sapiens, UniProt P21554); assay: […] human CB1 receptor in CHO cells incubated for 15 mins by plate reader analysis relative to control; type: cell-based
T1 sequence (P21554 whole entry): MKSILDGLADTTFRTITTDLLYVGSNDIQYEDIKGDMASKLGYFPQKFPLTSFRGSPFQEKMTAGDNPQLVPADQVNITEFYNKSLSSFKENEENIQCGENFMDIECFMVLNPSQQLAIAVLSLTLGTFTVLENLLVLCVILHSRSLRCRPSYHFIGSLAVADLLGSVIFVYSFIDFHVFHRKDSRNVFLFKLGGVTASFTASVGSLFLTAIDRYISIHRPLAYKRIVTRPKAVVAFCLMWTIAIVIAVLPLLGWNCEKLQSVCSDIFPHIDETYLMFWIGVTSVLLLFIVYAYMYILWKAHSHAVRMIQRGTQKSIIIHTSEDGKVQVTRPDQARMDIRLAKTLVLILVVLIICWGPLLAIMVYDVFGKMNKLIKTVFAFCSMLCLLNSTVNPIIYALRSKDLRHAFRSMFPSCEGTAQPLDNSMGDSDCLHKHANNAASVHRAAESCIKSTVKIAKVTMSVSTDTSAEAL
How it was run: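 CHO-CB1 C3 cells (human CB1) were seeded at 8000 cells/well in medium with dialyzed FBS and preincubated 15 min at 37 °C. Compounds or the CP55940 control were added for 15 min at 37 °C, then forskolin 10 µM for 5 min. cAMP was read by HTRF after 1 h at room temperature (λex 320 nm, λem 620-665 nm).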

[15] = Metal chelating activity assessed as Fe2+-compound complex formation incubated for 15 mins by Ferrozine based assay
How it was run: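 FeSO₄ (25 µM) in water incubated with or without test compound (100 µM, DMSO) for 15 min at room temperature, 300 µL final. Ferrozine then added (1 mM final), shaken 15 min at room temperature. Absorbance of the ferrozine–Fe(II) magenta complex read at 562 nm; chelation seen as reduced complex formation.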

Cannabinoid receptor 1 [16] = target: T1, Cannabinoid receptor 1; assay: Displacement of [3H]CP55940 from recombinant human CB1 receptor expressed in HEK293 cell membrane incubated for 60 mins by beta scintillation counter method
THP-1 [17] = assay: Antiinflammatory activity in LPS-activated human THP-1 monocytes assessed as decrease in IL-6 level incubated for 24 hrs by ELISA based qRT-PCR analysis; type: functional, cell-based; how it was run: as §1

O=C(NC12CC3CC(CC(C3)C1)C2)c1ccccc1OCc1ccccc1
Activity (THP-1 [1]): Active | Emax (Cannabinoid receptor 2): 96.3% | Activity (THP-1 [2]): Active | Emax [3]: 12.6% | Activity (THP-1 [4]): inactive | Activity (THP-1 [5]): Active | Activity (THP-1 [6]): Active | Activity (THP-1 [7]): inactive | Activity (THP-1 [8]): inactive | Activity (THP-1 [9]): inactive | Activity (THP-1 [10]): inactive | Activity (THP-1 [11]): inactive | Activity (THP-1 [12]): inactive | Activity (THP-1 [13]): inactive | Emax (Cannabinoid receptor 1 [14]): 100% | Activity [15]: Active | Ki (Cannabinoid receptor 1 [16]): 241 nM

O=C(NC12CC3CC(CC(C3)C1)C2)c1ccccc1OCC1CCCCC1
Activity (THP-1 [1]): Active | Emax (Cannabinoid receptor 2): 90.1% | Activity (THP-1 [2]): Active | Emax [3]: 5.5% | Activity (THP-1 [4]): Active | Activity (THP-1 [5]): Active | Activity (THP-1 [6]): Active | Activity (THP-1 [7]): inactive | Activity (THP-1 [8]): inactive | Activity (THP-1 [9]): inactive | Activity (THP-1 [10]): inactive | Activity (THP-1 [11]): inactive | Activity (THP-1 [17]): inactive | Emax (Cannabinoid receptor 1 [14]): 75% | Activity [15]: Active | Ki (Cannabinoid receptor 1 [16]): 67.6 nM

CCCCCOc1ccccc1C(=O)NC12CC3CC(CC(C3)C1)C2
Activity (THP-1 [1]): Active | Emax (Cannabinoid receptor 2): 95.3% | Activity (THP-1 [2]): Active | Emax [3]: 34.5% | Activity (THP-1 [4]): Active | Activity (THP-1 [5]): Active | Activity (THP-1 [6]): inactive | Activity (THP-1 [7]): inactive | Activity (THP-1 [8]): inactive | Activity (THP-1 [9]): inactive | Activity (THP-1 [10]): inactive | Activity (THP-1 [11]): inactive | Emax (Cannabinoid receptor 1 [14]): 100% | Activity [15]: Active | Ki (Cannabinoid receptor 1 [16]): 153 nM
